In ChEMBL document CHEMBL3992557, “Synthesis and biological evaluation of novel N3-substituted dihydropyrimidine derivatives as T-type calcium channel blockers and their efficacy as analgesics in mouse models of inflammatory pain” (Bioorg Med Chem, 2017):
The source made the active and inactive calls.

Legend:
[1] = target: Cav1.2 (voltage-dependent L-type calcium channel subunit alpha-1C) (Rattus norvegicus, UniProt P22002); assay: (§1) Inhibition of GFP-fused rat Cav1.2 expressed in human tsA-201 cells co-expressing Cavbeta1b/Cavalpha2delta1 assessed as tonic block at 10 uM at holding potential of -90 mV by whole cell patch clamp method relative to control; assay type: cell-based
Sequence of Cav1.2 (voltage-dependent L-type calcium channel subunit alpha-1C) (P22002 whole entry, the tested form may be a part): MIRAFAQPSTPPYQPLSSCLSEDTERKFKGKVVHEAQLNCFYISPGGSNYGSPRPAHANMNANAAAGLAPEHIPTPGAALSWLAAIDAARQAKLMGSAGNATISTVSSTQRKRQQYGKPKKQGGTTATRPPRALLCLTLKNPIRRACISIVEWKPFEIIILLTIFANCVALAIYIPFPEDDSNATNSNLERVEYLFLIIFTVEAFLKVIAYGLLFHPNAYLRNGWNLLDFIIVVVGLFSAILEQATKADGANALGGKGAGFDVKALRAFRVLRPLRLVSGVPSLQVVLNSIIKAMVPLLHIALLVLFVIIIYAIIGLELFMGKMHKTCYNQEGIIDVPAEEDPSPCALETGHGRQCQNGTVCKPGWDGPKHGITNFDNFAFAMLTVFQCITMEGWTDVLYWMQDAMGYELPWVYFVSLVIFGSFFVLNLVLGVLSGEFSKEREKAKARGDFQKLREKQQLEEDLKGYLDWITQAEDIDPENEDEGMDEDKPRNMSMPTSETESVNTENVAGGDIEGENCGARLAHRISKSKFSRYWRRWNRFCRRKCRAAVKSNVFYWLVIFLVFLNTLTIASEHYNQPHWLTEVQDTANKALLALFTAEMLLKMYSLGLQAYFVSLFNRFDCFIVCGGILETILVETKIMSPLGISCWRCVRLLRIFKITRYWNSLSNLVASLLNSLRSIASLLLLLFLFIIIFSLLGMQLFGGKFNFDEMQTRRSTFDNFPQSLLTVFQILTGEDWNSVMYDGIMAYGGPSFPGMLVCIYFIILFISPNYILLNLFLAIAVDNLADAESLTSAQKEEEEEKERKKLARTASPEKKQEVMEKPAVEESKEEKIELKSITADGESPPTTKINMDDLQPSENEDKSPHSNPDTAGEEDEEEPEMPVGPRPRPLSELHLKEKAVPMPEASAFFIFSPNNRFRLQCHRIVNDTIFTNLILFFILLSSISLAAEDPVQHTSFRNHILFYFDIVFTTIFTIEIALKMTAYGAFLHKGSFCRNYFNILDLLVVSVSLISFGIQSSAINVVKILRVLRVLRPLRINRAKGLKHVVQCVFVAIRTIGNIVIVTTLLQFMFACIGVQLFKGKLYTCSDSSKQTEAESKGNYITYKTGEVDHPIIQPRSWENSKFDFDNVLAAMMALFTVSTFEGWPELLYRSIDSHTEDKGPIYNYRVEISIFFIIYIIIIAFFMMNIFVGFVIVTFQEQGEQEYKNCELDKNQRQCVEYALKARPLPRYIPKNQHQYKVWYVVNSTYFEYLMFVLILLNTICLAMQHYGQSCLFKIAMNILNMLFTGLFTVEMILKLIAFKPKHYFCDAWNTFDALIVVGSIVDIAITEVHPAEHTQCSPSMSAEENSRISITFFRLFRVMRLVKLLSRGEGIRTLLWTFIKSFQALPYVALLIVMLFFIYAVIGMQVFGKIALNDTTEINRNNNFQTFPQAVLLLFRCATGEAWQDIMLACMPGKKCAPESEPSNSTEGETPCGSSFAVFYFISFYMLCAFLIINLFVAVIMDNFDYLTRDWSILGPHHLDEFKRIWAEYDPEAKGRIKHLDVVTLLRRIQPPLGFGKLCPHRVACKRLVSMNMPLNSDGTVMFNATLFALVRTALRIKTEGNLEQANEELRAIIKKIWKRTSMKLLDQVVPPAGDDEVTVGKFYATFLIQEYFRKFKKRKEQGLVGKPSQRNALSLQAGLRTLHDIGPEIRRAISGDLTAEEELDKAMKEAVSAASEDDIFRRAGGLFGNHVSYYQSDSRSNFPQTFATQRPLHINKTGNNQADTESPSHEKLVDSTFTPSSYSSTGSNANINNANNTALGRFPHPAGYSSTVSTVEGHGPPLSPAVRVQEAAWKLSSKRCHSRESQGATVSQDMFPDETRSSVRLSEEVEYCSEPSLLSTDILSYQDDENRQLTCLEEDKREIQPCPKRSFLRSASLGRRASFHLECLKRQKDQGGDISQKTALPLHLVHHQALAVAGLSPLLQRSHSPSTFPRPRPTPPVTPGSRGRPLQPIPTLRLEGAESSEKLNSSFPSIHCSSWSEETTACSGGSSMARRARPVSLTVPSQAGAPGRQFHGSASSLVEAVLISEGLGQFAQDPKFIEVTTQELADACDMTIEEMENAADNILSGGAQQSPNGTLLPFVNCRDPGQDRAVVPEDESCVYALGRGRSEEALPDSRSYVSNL
Method in brief: (§2)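 tsA-201 cells were co-transfected with rat Cav1.2 plus Cavβ1b and Cavα2δ1 (5 µg each) and a GFP marker, then kept 2 days (30°C after 16-18 h). Whole-cell patch clamp used 20 mM BaCl2 bath, P/4 leak correction, 10 kHz sampling. Tonic resting-state block at 10 µM was given as % current inhibition. Final DMSO ≤0.1%.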

[2] = target: T1, Voltage-dependent T-type calcium channel subunit alpha-1H (Homo sapiens, UniProt O95180); assay: Inhibition of GFP-fused Cav3.2-alpha1 (unknown origin) expressed in human tsA-201 cells at 10 uM at holding potential of -110 mV by whole cell patch clamp method relative to control; assay type: cell-based
T1 sequence (O95180 whole entry, the tested form may be a part): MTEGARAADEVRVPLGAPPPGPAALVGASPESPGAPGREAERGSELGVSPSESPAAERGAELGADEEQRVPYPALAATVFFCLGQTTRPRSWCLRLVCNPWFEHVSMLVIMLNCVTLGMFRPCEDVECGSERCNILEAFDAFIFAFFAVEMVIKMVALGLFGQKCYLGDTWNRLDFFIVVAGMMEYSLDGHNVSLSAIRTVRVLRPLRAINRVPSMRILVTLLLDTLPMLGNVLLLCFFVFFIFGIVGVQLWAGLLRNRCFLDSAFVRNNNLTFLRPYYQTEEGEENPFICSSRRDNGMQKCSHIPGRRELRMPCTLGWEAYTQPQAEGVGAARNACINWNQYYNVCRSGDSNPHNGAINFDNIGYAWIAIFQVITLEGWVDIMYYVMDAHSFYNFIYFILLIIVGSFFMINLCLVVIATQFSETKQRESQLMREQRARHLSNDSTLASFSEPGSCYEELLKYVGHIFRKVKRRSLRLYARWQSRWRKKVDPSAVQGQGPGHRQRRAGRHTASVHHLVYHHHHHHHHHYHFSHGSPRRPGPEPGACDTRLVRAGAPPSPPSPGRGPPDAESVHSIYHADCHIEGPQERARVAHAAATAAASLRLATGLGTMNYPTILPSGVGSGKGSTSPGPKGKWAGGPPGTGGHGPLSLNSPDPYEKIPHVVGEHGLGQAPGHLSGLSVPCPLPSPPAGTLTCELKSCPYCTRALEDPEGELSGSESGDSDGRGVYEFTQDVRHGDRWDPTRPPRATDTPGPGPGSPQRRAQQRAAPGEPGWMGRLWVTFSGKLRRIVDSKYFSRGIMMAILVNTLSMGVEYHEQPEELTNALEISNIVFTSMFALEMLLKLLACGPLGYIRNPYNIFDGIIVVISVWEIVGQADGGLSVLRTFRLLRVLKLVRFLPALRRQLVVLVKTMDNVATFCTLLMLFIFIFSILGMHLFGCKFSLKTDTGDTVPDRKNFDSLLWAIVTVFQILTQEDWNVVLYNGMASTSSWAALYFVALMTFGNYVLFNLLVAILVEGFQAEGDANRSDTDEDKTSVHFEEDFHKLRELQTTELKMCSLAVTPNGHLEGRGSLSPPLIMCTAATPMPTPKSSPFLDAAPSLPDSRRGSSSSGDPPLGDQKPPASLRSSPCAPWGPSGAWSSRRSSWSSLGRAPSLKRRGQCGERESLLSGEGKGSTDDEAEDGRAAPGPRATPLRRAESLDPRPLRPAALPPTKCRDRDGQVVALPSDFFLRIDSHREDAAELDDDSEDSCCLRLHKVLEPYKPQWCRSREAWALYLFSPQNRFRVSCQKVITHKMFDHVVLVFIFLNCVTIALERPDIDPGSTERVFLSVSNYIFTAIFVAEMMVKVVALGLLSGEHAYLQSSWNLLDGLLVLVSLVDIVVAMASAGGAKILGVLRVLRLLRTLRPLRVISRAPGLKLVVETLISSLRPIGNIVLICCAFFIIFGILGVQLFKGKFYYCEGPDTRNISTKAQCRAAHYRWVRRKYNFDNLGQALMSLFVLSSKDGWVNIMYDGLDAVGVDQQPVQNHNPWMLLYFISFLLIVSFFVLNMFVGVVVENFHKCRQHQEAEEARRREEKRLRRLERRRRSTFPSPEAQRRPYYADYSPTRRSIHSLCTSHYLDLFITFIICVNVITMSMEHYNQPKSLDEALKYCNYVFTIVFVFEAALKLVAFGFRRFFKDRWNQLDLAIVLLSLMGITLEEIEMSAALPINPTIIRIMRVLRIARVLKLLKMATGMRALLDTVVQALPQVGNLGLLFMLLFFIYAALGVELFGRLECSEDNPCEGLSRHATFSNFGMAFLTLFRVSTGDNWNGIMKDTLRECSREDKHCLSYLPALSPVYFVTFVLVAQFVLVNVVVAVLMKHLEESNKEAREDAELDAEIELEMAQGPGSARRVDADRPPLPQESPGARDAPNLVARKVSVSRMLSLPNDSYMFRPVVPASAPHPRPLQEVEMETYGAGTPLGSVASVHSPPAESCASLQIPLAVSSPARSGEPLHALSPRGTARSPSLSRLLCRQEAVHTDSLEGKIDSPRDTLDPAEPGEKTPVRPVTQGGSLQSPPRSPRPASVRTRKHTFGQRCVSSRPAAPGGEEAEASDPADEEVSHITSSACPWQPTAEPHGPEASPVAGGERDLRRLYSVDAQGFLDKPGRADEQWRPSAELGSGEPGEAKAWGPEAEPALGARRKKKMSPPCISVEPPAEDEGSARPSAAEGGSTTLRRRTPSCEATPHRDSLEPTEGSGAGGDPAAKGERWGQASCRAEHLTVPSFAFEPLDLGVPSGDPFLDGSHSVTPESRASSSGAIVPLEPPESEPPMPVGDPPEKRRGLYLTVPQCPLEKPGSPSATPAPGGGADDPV
Method in brief: (§3)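 HEK tsA-201 cells transfected by calcium phosphate with channel DNA plus GFP marker, moved to 30°C at 16-18 h, recorded two days later. Whole-cell patch clamp used Ba2+ (20 mM) external solution, pH 7.4, with CsCl-based internal solution. Recordings were P/4 leak-subtracted, 10 kHz sampling. Compound at 10 µM, DMSO ≤0.1% final, reported as % current inhibition. Cav2.2 n=3.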

[3] = system: Mus musculus; assay: Analgesic activity in CFA-induced mechanical hyperalgesia C57BL/6J mouse model assessed as mechanical paw withdrawal threshold at 3 ug/10 uL administered intrathecally 2 days after CFA injection measured at 90 to 150 mins post dose; assay type: functional
Method in brief: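 Adult male C57BL/6J mice (7-9 weeks). Right hind paw given 30 µl CFA intraplantar; 2 days later dosed intrathecally at 3 µg/10 µl, vehicle 1% DMSO in PBS. Thresholds read blinded with digital plantar aesthesiometer at 0, 20, 45, 90 and 150 min, each paw tested three times. n=6 mice per group, mean ± S.E.M, two-way ANOVA with Bonferroni post-hoc.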

[4] = target: T1, Voltage-dependent T-type calcium channel subunit alpha-1H; assay: Inhibition of GFP-fused Cav3.2-alpha1 (unknown origin) expressed in human tsA-201 cells at holding potential of -110 mV by whole cell patch clamp method; assay type: cell-based
Method in brief: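 tsA-201 cells transiently expressing Cav3.2 α1 plus GFP were recorded by whole-cell patch clamp with 20 mM Ba2+ as charge carrier and P/4 leak subtraction. A dose-response curve was fitted to give IC50, n=3 cells per dose. Final DMSO ≤0.1%.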

[5] = target: T1, Voltage-dependent T-type calcium channel subunit alpha-1H; assay: Inhibition of GFP-fused Cav3.2-alpha1 (unknown origin) expressed in human tsA-201 cells assessed as time required to reach steady state inhibition at 3 uM at holding potential of -110 mV by whole cell patch clamp method; assay type: cell-based
[6] = target: Voltage-dependent N-type calcium channel subunit alpha-1B (Homo sapiens) (UniProt Q00975); assay: Inhibition of GFP-fused Cav2.2 (unknown origin) expressed in human tsA-201 cells assessed as at 10 uM by whole cell patch clamp method relative to control; assay type: cell-based; method in brief: as §3
[7] = system: Mus musculus; assay: Analgesic activity in formalin-induced nociception C57BL/6J mouse model assessed as reduction in time spent licking and biting formalin injected paw per 10 uL administered intrathecally 20 mins prior to formalin injection measured up to 30 mins post formalin injection; assay type: functional
Method in brief: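 Adult male C57BL/6J mice (7-9 weeks). Intrathecal pretreatment at 0.3, 1 and 3 µg in 10 µl, or vehicle (1% DMSO in PBS, 10 µl). After 20 min, 20 µl of 1.25% formalin injected intraplantar into right hind paw.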

[8] = target: T1, Voltage-dependent T-type calcium channel subunit alpha-1H; assay: Inhibition of GFP-fused Cav3.2-alpha1 (unknown origin) expressed in human tsA-201 cells assessed as half inactivation potential for steady state inactivation curve at 3 uM at holding potential of -110 mV by whole cell patch clamp method (reference value: -47.6 +/- 0.87 mV); assay type: cell-based
[9] = target: T1, Voltage-dependent T-type calcium channel subunit alpha-1H; assay: Inhibition of GFP-fused Cav3.2-alpha1 (unknown origin) expressed in human tsA-201 cells assessed as half activation potential at 3 uM at holding potential of -110 mV by whole cell patch clamp method (reference value: -32.07 +/- 0.8 mV); assay type: cell-based
[10] = target: Voltage-dependent L-type calcium channel subunit alpha-1C (Rattus norvegicus, UniProt P22002); assay: as §1; assay type: cell-based; conditions: 10 µM; method in brief: as §2
Sequence of Voltage-dependent L-type calcium channel subunit alpha-1C (P22002 whole entry): as the sequence (P22002 whole entry, the tested form may be a part) above

[11] = system: Mus musculus; assay: Analgesic activity in CFA-induced mechanical hyperalgesia C57BL/6J mouse model assessed as mechanical paw withdrawal threshold at 1 ug/10 uL administered intrathecally 2 days after CFA injection measured at 20 to 150 mins post dose; assay type: functional
Method in brief: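 C57BL/6J male mice, 7-9 weeks; 30 µl CFA injected into right hind paw; 2 days later single intrathecal dose with vehicle 1% DMSO in PBS. Paw withdrawal threshold measured blinded by digital plantar aesthesiometer at 0, 20, 45, 90 and 150 min after dosing, after ≥1 h habituation. Each paw stimulated three times. n=6 per group; mean ± S.E.M, two-way ANOVA with Bonferroni test.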

[12] = target: T1, Voltage-dependent T-type calcium channel subunit alpha-1H; assay: Inhibition of GFP-fused Cav3.2-alpha1 (unknown origin) expressed in human tsA-201 cells assessed as time required to reach steady state inhibition at 1 uM at holding potential of -110 mV by whole cell patch clamp method; assay type: cell-based
[13] = target: T1, Voltage-dependent T-type calcium channel subunit alpha-1H; assay: Inhibition of GFP-fused Cav3.2-alpha1 (unknown origin) expressed in human tsA-201 cells assessed as half inactivation potential for steady state inactivation curve at 1 uM at holding potential of -110 mV by whole cell patch clamp method (reference value: -46.27 +/- 0.57 mV); assay type: cell-based
[14] = target: T1, Voltage-dependent T-type calcium channel subunit alpha-1H; assay: Inhibition of GFP-fused Cav3.2-alpha1 (unknown origin) expressed in human tsA-201 cells assessed as half activation potential at 1 uM at holding potential of -110 mV by whole cell patch clamp method (reference value: -30.84 +/- 0.46 mV); assay type: cell-based

SMILES | inhibition [2] | inhibition at 10 µM [1] [%] | inhibition (INH) [10] | also measured
CCOC(=O)C1=C(C)NC(=O)N(CCC(=O)N/N=C/c2ccccc2)C1c1cccc([N+](=O)[O-])c1 (centres undefined) | 70 to 95% | 60 to 85 |  | Activity [3]: Active; IC50 [4]: 3.39 µM; TIME [5]: 0.133 to 0.167 h; inhibition [6]: 31.9%; Activity [7]: Dose-dependent effect; MED [7]: 3 µg; Activity [8]: -48.8 mV; V1/2 [9]: -29.3 mV
CCOC(=O)C1=C(C)NC(=O)N(CCc2nnc(Nc3ccccc3)o2)C1c1cccc([N+](=O)[O-])c1 (centres undefined) | 70 to 95% |  | Not Active | 
CCOC(=O)C1=C(C)NC(=O)N(CCC(=O)N/N=C2/SCC(=O)N2c2ccccc2)C1c1cccc([N+](=O)[O-])c1 (centres undefined) | inactive |  | Not Active | 
CCOC(=O)C1=C(C)NC(=O)N(CCC(=O)NNC(=S)NC(c2ccccc2)c2ccccc2)C1c1cccc([N+](=O)[O-])c1 (centres undefined) | 70 to 95% |  | Not Active | IC50 [4]: 0.34 µM; inhibition [6]: 7.64%; Activity [11]: Active; TIME [12]: 0.133 to 0.167 h; MED [7]: 1 µg; Activity [13]: -51.2 mV; V1/2 [14]: -30.6 mV
CCOC(=O)C1=C(C)NC(=O)N(CCC(=O)N/N=C(/C)C(c2ccccc2)c2ccccc2)C1c1cccc([N+](=O)[O-])c1 (centres undefined) | inactive |  | Not Active | 
CCOC(=O)C1=C(C)NC(=O)N(CCc2nnc(Nc3ccccc3)s2)C1c1cccc([N+](=O)[O-])c1 (centres undefined) | 70 to 95% |  | Not Active | 
CCOC(=O)C1=C(C)NC(=O)N(CCC(=O)NNC(=S)Nc2ccccc2)C1c1cccc([N+](=O)[O-])c1 (centres undefined) | inactive |  | Not Active | 
CCOC(=O)C1=C(C)NC(=O)N(CCC(=O)N/N=C/C(c2ccccc2)c2ccccc2)C1c1cccc([N+](=O)[O-])c1 (centres undefined) | 70 to 95% | 60 to 85 |  | 
CCOC(=O)C1=C(C)NC(=O)N(CCC(=O)N/N=c2\scc(-c3ccc(F)cc3)n2-c2ccccc2)C1c1cccc([N+](=O)[O-])c1 (centres undefined) | inactive |  | Not Active | 

Further lines, with some results ahead:

inhibition [2] | SMILES | inhibition at 10 µM [1] [%] | inhibition (INH) [10] | also measured
50% | CCOC(=O)C1=C(C)NC(=O)N(CCC(=O)N/N=C2/C(=O)Nc3ccccc32)C1c1cccc([N+](=O)[O-])c1 (centres undefined) | 50 |  | 
70 to 95% | CCOC(=O)C1=C(C)NC(=O)N(CCC(=O)N/N=C/c2ccc(F)cc2)C1c1cccc([N+](=O)[O-])c1 (centres undefined) | 60 to 85 |  | 
50% | CCOC(=O)C1=C(C)NC(=O)N(CCC(=O)NNS(=O)(=O)c2ccccc2)C1c1cccc([N+](=O)[O-])c1 (centres undefined) | 50 |  | 
inactive | CCOC(=O)C1=C(C)NC(=O)N(CCC(=O)n2nc(C)cc2C)C1c1cccc([N+](=O)[O-])c1 (centres undefined) |  | Not Active | 
70 to 95% | CCOC(=O)C1=C(C)NC(=O)N(CCC(=O)N/N=C(/C)c2ccc(F)cc2)C1c1cccc([N+](=O)[O-])c1 (centres undefined) | 60 to 85 |  | 
70 to 95% | CCOC(=O)C1=C(C)NC(=O)N(CCC(=O)N/N=C\C=C\c2ccccc2)C1c1cccc([N+](=O)[O-])c1 (centres undefined) | 60 to 85 |  | 
70 to 95% | CCOC(=O)C1=C(C)NC(=O)N(CCC(=O)N/N=C2/SCC(=O)N2c2ccc(C)cc2)C1c1cccc([N+](=O)[O-])c1 (centres undefined) |  |  | 
inactive | CCOC(=O)C1=C(C)NC(=O)N(CC/C(=N/N(C(C)=O)C(C)=O)OC(C)=O)C1c1cccc([N+](=O)[O-])c1 (centres undefined) |  | Not Active | 
70 to 95% | CCOC(=O)C1=C(C)NC(=O)N(CCC(=O)N/N=C(/C)CC(c2ccccc2)c2ccccc2)C1c1cccc([N+](=O)[O-])c1 (centres undefined) | 60 to 85 |  | 
70 to 95% | CCOC(=O)C1=C(C)NC(=O)N(CCC(=O)N/N=C(/C)c2ccccc2)C1c1cccc([N+](=O)[O-])c1 (centres undefined) | 60 to 85 |  | 
inactive | CCOC(=O)C/C(C)=N\NC(=O)CCN1C(=O)NC(C)=C(C(=O)OCC)C1c1cccc([N+](=O)[O-])c1 (centres undefined) |  | Not Active | 
